Experimental data reported in ChEMBL document CHEMBL1126988, “Quinolone antibacterials containing the new 7-[3-(1-aminoethyl)-1- pyrrolidinyl] side chain: the effects of the 1-aminoethyl moiety and its stereochemical configurations on potency and in vivo efficacy” (J Med Chem, 1993).
Values after ≈ are worked out from the molar mass of the structure shown.

Legend:
DNA gyrase = DNA gyrase (Escherichia coli, UniProt P0AES4+P0AES6); test: Inhibition against DNA gyrase; format: protein-complex assay
Streptococcus pneumoniae = test: Minimum inhibitory concentration was evaluated in vitro against Streptococcus pneumoniae SV-1; format: functional
In short: (§1)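 Standard microtitration broth assay against a panel of 10 Gram-positive and Gram-negative organisms. MIC read in µg/mL and averaged over multiple experiments.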

Staphylococcus aureus [1] = test: Minimum inhibitory concentration was evaluated in vitro against Staphylococcus aureus UC 76; format: functional; in short: as §1
Enterobacter cloacae = test: Minimum inhibitory concentration in vitro against Enterobacter cloacae MA 2646; format: functional
Klebsiella pneumoniae = test: Minimum inhibitory concentration was evaluated in vitro against Klebsiella pneumoniae MGH2; format: functional; in short: as §1
Streptococcus pyogenes [2] = test: Antibacterial activity measured as mouse protection against Streptococcus pyogenes C 203 after subcutaneous administration; format: functional; conditions: for ED50: Streptococcus pyogenes, C 203, sc, read-out: PD50
Streptococcus pyogenes [3] = test: Minimum inhibitory concentration was evaluated in vitro against Streptococcus pyogenes C 203; format: functional; in short: as §1
Escherichia coli [4] = test: Antibacterial activity in vitro against Escherichia coli Vogel; format: functional; in short: as §1
Pseudomonas aeruginosa = test: Minimum inhibitory concentration was evaluated in vitro against Pseudomonas aeruginosa UI-18; format: functional; in short: as §1
Enterococcus faecalis = test: Minimum inhibitory concentration was evaluated in vitro against Enterococcus faecalis MGH-2; format: functional; in short: as §1
Streptococcus pyogenes [5] = test: Compounds were evaluated in vivo for antibacterial activity for mouse protection against Streptococcus pyogenes C 203 after oral administration; format: functional; conditions: for ED50: Streptococcus pyogenes, C 203, po, read-out: PD50
Staphylococcus aureus [6] = test: Minimum inhibitory concentration was evaluated in vitro against Staphylococcus aureus H 228; format: functional; in short: as §1
Providencia rettgeri = test: Minimum inhibitory concentration was evaluated in vitro against Providencia rettgeri M1771; format: functional; in short: as §1
Escherichia coli [7] = test: Antibacterial activity against Escherichia coli Vogel after subcutaneous administration in mouse; format: functional; conditions: Escherichia coli, sc; read-out: PD50
Escherichia coli [8] = test: Antibacterial activity against Escherichia coli Vogel after oral administration in mouse; format: functional; conditions: Escherichia coli, po; read-out: PD50
[9] = Clonogenic cytotoxicity against hamster V-79 cells; format: functional, Cricetulus griseus, V79
In short: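 Chinese hamster V-79 cells grown overnight, then drug-treated for 3 h at 37 °C. Medium is replaced with fresh medium and cells are incubated 5 days to allow colony formation. IC50 (µg/mL) is the concentration inhibiting colony formation by 50% relative to control.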

Mus musculus = species on record: Mus musculus; test: Compounds were evaluated for phototoxicity no-effect dose in mouse; format: functional
In short: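 Depilated female CD-1 mice, five per dose plus controls. Animals are dosed orally and then exposed daily to UV-A (320–400 nm) for 3 h, for up to 4 days or until a definite positive response. Redness or erythema relative to controls, read 24 h after irradiation, counts as positive. Reported as the highest dose with no effect (mg/kg).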

[10] = Streptococcus pneumoniae, read-out: MIC
[11] = Staphylococcus aureus, read-out: MIC
[12] = Enterobacter cloacae, read-out: MIC
[13] = Klebsiella pneumoniae, read-out: MIC
[14] = Streptococcus pyogenes, read-out: MIC
[15] = Escherichia coli, read-out: MIC
[16] = Pseudomonas aeruginosa, read-out: MIC
[17] = Enterococcus faecalis, read-out: MIC
[18] = Providencia rettgeri, read-out: MIC

## C[C@H](N)[C@H]1CCN(c2nc3c(cc2F)c(=O)c(C(=O)O)cn3C2CC2)C1
DNA gyrase
  IC50: 6.94 µM
Streptococcus pneumoniae; [10]
  MIC: 0.05 µg/mL (≈ 0.139 µM)
Staphylococcus aureus [1]; [11]
  MIC: 0.025 µg/mL (≈ 0.0694 µM)
Enterobacter cloacae; [12]
  MIC: 0.05 µg/mL (≈ 0.139 µM)
Klebsiella pneumoniae; [13]
  MIC: 0.2 µg/mL (≈ 0.555 µM)
Streptococcus pyogenes [2]
  ED50: 10 mg/kg
Streptococcus pyogenes [3]; [14]
  MIC: 0.05 µg/mL (≈ 0.139 µM)
Escherichia coli [4]; [15]
  MIC: 0.05 µg/mL (≈ 0.139 µM)
Pseudomonas aeruginosa; [16]
  MIC: 1.6 µg/mL (≈ 4.44 µM)
Enterococcus faecalis; [17]
  MIC: 0.1 µg/mL (≈ 0.277 µM)
Streptococcus pyogenes [5]
  ED50: 28 mg/kg
Staphylococcus aureus [6]; [11]
  MIC: 0.2 µg/mL (≈ 0.555 µM)
Providencia rettgeri; [18]
  MIC: 0.4 µg/mL (≈ 1.11 µM)

## C[C@@H](N)[C@@H]1CCN(c2cc3c(cc2F)c(=O)c(C(=O)O)cn3C2CC2)C1
DNA gyrase
  IC50: 2.09 µM
Streptococcus pneumoniae; [10]
  MIC: 0.025 µg/mL (≈ 0.0696 µM)
Staphylococcus aureus [1]; [11]
  MIC: 0.05 µg/mL (≈ 0.139 µM)
Enterobacter cloacae; [12]
  MIC: 0.2 µg/mL (≈ 0.556 µM)
Klebsiella pneumoniae; [13]
  MIC: 0.4 µg/mL (≈ 1.11 µM)
Streptococcus pyogenes [2]
  ED50: 2 mg/kg
Streptococcus pyogenes [3]; [14]
  MIC: 0.025 µg/mL (≈ 0.0696 µM)
Escherichia coli [4]; [15]
  MIC: 0.1 µg/mL (≈ 0.278 µM)
Pseudomonas aeruginosa; [16]
  MIC: 1.6 µg/mL (≈ 4.45 µM)
Enterococcus faecalis; [17]
  MIC: 0.1 µg/mL (≈ 0.278 µM)
Streptococcus pyogenes [5]
  ED50: > 100 mg/kg
Staphylococcus aureus [6]; [11]
  MIC: 0.2 µg/mL (≈ 0.556 µM)
Providencia rettgeri; [18]
  MIC: 0.8 µg/mL (≈ 2.23 µM)

## CN[C@H](C)[C@H]1CCN(c2c(F)c(N)c3c(=O)c(C(=O)O)cn(C4CC4)c3c2F)C1 (mixture of isomers)
Escherichia coli [7]
  ED50: 0.4 mg/kg
Escherichia coli [8]
  ED50: 3 mg/kg
Streptococcus pneumoniae
  MIC: 0.003 µg/mL
Staphylococcus aureus [1]
  MIC: 0.003 µg/mL
Enterobacter cloacae
  MIC: 0.025 µg/mL
[9]
  Cytotoxicity: 17 µg/mL
Klebsiella pneumoniae
  MIC: 0.05 µg/mL
Streptococcus pyogenes [2]
  PD50: 0.3 mg/kg
Streptococcus pyogenes [3]
  MIC: 0.003 µg/mL
Mus musculus
  Dose: <30 mg/kg
Escherichia coli [4]
  MIC: 0.025 µg/mL
Pseudomonas aeruginosa
  MIC: 0.8 µg/mL
Enterococcus faecalis
  MIC: 0.013 µg/mL
Streptococcus pyogenes [5]
  PD50: 0.6 mg/kg
Staphylococcus aureus [6]
  MIC: 0.003 µg/mL
Providencia rettgeri
  MIC: 0.1 µg/mL

## CCN[C@@H](C)[C@@H]1CCN(c2nc3c(cc2F)c(=O)c(C(=O)O)cn3C2CC2)C1 (racemic)
Escherichia coli [7]
  ED50: 1 mg/kg
Escherichia coli [8]
  ED50: 2 mg/kg
Streptococcus pneumoniae
  MIC: 0.025 µg/mL (≈ 0.0644 µM)
Staphylococcus aureus [1]
  MIC: 0.025 µg/mL (≈ 0.0644 µM)
Enterobacter cloacae; [12]
  MIC: 0.1 µg/mL (≈ 0.257 µM)
[9]
  Cytotoxicity: 130 µg/mL
Klebsiella pneumoniae; [13]
  MIC: 0.2 µg/mL (≈ 0.515 µM)
Streptococcus pyogenes [2]
  PD50: 2 mg/kg
Streptococcus pyogenes [3]
  MIC: 0.05 µg/mL (≈ 0.129 µM)
Mus musculus
  Dose: <30 mg/kg
Escherichia coli [4]; [15]
  MIC: 0.1 µg/mL (≈ 0.257 µM)
Pseudomonas aeruginosa; [16]
  MIC: 1.6 µg/mL (≈ 4.12 µM)
Enterococcus faecalis
  MIC: 0.05 µg/mL (≈ 0.129 µM)
Streptococcus pyogenes [5]
  PD50: 2 mg/kg
Staphylococcus aureus [6]; [11]
  MIC: 0.1 µg/mL (≈ 0.257 µM)
Providencia rettgeri; [18]
  MIC: 0.8 µg/mL (≈ 2.06 µM)

## C[C@@H](N)[C@H]1CCN(c2c(F)c(N)c3c(=O)c(C(=O)O)cn(C4CC4)c3c2F)C1 (racemic)
Escherichia coli [7]
  ED50: 0.3 mg/kg
Escherichia coli [8]
  ED50: 2 mg/kg
Streptococcus pneumoniae; [10]
  MIC: 0.003 µg/mL (≈ 0.00765 µM)
Staphylococcus aureus [1]; [11]
  MIC: 0.003 µg/mL (≈ 0.00765 µM)
Enterobacter cloacae; [12]
  MIC: 0.013 µg/mL (≈ 0.0331 µM)
[9]
  Cytotoxicity: <7.8 µg/mL
Klebsiella pneumoniae; [13]
  MIC: 0.013 µg/mL (≈ 0.0331 µM)
Streptococcus pyogenes [2]
  ED50: 0.1 mg/kg
Streptococcus pyogenes [3]; [14]
  MIC: 0.003 µg/mL (≈ 0.00765 µM)
Mus musculus
  Dose: <30 mg/kg
Escherichia coli [4]; [15]
  MIC: 0.013 µg/mL (≈ 0.0331 µM)
Pseudomonas aeruginosa; [16]
  MIC: 0.4 µg/mL (≈ 1.02 µM)
Enterococcus faecalis; [17]
  MIC: 0.003 µg/mL (≈ 0.00765 µM)
Streptococcus pyogenes [5]
  ED50: 0.6 mg/kg
Staphylococcus aureus [6]; [11]
  MIC: 0.003 µg/mL (≈ 0.00765 µM)
Providencia rettgeri; [18]
  MIC: 0.025 µg/mL (≈ 0.0637 µM)

## CNC(C)C1CCN(c2nc3c(cc2F)c(=O)c(C(=O)O)cn3-c2ccc(F)cc2F)C1 (racemic)
Escherichia coli [7]
  ED50: 2 mg/kg
Escherichia coli [8]
  ED50: 6 mg/kg
Streptococcus pneumoniae; [10]
  MIC: 0.025 µg/mL (≈ 0.056 µM)
Staphylococcus aureus [1]; [11]
  MIC: 0.025 µg/mL (≈ 0.056 µM)
Enterobacter cloacae; [12]
  MIC: 0.8 µg/mL (≈ 1.79 µM)
[9]
  Cytotoxicity: 310 µg/mL
Klebsiella pneumoniae; [13]
  MIC: 0.8 µg/mL (≈ 1.79 µM)
Streptococcus pyogenes [2]
  ED50: 1 mg/kg
Streptococcus pyogenes [3]; [14]
  MIC: 0.05 µg/mL (≈ 0.112 µM)
Mus musculus
  Dose: >100 mg/kg
Escherichia coli [4]; [15]
  MIC: 0.4 µg/mL (≈ 0.896 µM)
Pseudomonas aeruginosa; [16]
  MIC: 3.1 µg/mL (≈ 6.94 µM)
Enterococcus faecalis; [17]
  MIC: 0.2 µg/mL (≈ 0.448 µM)
Streptococcus pyogenes [5]
  ED50: 4 mg/kg
Staphylococcus aureus [6]; [11]
  MIC: 0.1 µg/mL (≈ 0.224 µM)
Providencia rettgeri; [18]
  MIC: 1.6 µg/mL (≈ 3.58 µM)

## C[C@@H](N)[C@@H]1CCN(c2nc3c(cc2F)c(=O)c(C(=O)O)cn3C2CC2)C1
DNA gyrase
  IC50: 2.08 µM
Streptococcus pneumoniae; [10]
  MIC: 0.006 µg/mL (≈ 0.0166 µM)
Staphylococcus aureus [1]; [11]
  MIC: 0.006 µg/mL (≈ 0.0166 µM)
Enterobacter cloacae; [12]
  MIC: 0.05 µg/mL (≈ 0.139 µM)
Klebsiella pneumoniae; [13]
  MIC: 0.1 µg/mL (≈ 0.277 µM)
Streptococcus pyogenes [2]
  ED50: 2 mg/kg
Streptococcus pyogenes [3]; [14]
  MIC: 0.013 µg/mL (≈ 0.0361 µM)
Escherichia coli [4]; [15]
  MIC: 0.05 µg/mL (≈ 0.139 µM)
Pseudomonas aeruginosa; [16]
  MIC: 0.8 µg/mL (≈ 2.22 µM)
Enterococcus faecalis; [17]
  MIC: 0.05 µg/mL (≈ 0.139 µM)
Streptococcus pyogenes [5]
  ED50: 14 mg/kg
Staphylococcus aureus [6]; [11]
  MIC: 0.05 µg/mL (≈ 0.139 µM)
Providencia rettgeri; [18]
  MIC: 0.4 µg/mL (≈ 1.11 µM)

## CCN[C@H](C)[C@H]1CCN(c2c(F)cc3c(=O)c(C(=O)O)cn(C4CC4)c3c2OC)C1 (racemic)
Escherichia coli [7]
  ED50: 2 mg/kg
Escherichia coli [8]
  ED50: 5 mg/kg
Streptococcus pneumoniae; [10]
  MIC: 0.006 µg/mL (≈ 0.0144 µM)
Staphylococcus aureus [1]; [11]
  MIC: 0.003 µg/mL (≈ 0.00719 µM)
Enterobacter cloacae; [12]
  MIC: 0.1 µg/mL (≈ 0.24 µM)
[9]
  Cytotoxicity: 110 µg/mL
Klebsiella pneumoniae; [13]
  MIC: 0.2 µg/mL (≈ 0.479 µM)
Streptococcus pyogenes [2]
  ED50: 0.2 mg/kg
Streptococcus pyogenes [3]; [14]
  MIC: 0.006 µg/mL (≈ 0.0144 µM)
Mus musculus
  Dose: >100 mg/kg
Escherichia coli [4]; [15]
  MIC: 0.1 µg/mL (≈ 0.24 µM)
Pseudomonas aeruginosa; [16]
  MIC: 3.1 µg/mL (≈ 7.43 µM)
Enterococcus faecalis; [17]
  MIC: 0.025 µg/mL (≈ 0.0599 µM)
Streptococcus pyogenes [5]
  ED50: 0.5 mg/kg
Staphylococcus aureus [6]; [11]
  MIC: 0.013 µg/mL (≈ 0.0311 µM)
Providencia rettgeri; [18]
  MIC: 0.4 µg/mL (≈ 0.958 µM)
